Experimental data from the RNAGym collection of RNA variant scans (doi:10.1126/science.aae0568).
Variants at the floor of the assay were thinned out.

B1: tRNA (parent)
chain: GUUCCGUUGGCGUAAUGGUAACGCGUCUCCCUCCUAAGGAGAAGACUGCGGGUUCGAGUCCCGUACGGAACG

Variants of: B1
Assay: yeast fitness relative to wild type (ratio to wild type); higher = fitter; tRNA-Arg(CCU), competitive growth, 37 C, YPD
In short: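 Amplicons of the tRNA-Arg(CCU) gene were sequenced, 100-nucleotide paired-end, from the start population and from each end population of a pooled yeast competition. The competition, in six parallel replicates, lasted 24 hours in YPD at 37°C. Fitness relative to wild type was calculated from changes in genotype frequencies. Genotypes had to have ≥ 100 starting reads, and estimates < 0.5 were set to 0.5.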

Variant | yeast fitness
U2A G9C | 0.716
A45G U54G | 0.563
U8A G23A U32G C60U U64G A69C | ≤ 0.5
A37U C62U G67A | ≤ 0.5
A15U A69U | 0.696
C4A C5G A42G | ≤ 0.5
A57C A65C | 0.594
C4U C11G | 0.692
U3C U26G G67C | ≤ 0.5
U35C G41A | 0.882
C29U A36U C66U G67A | 0.527
C4G G23C A45U | ≤ 0.5
A21C C24G G25C G44A C55G G56A | ≤ 0.5
A42G A69U | 0.959
C11U U26G | 0.856
C22A U28C C30U G44A | ≤ 0.5
C5G U35C | 0.71
C4U A15C C34G A43C A65U | ≤ 0.5
C24A C30U A65G A69U | ≤ 0.5
G9A G12C G17A C22G C30U C34G | ≤ 0.5
C4G A21G A45U C49U C60A | ≤ 0.5

Variant | yeast fitness
A21C C22A C24U A36C | ≤ 0.5
A14U C24G C46G G52A | ≤ 0.5
U2C A42G C55U | ≤ 0.5
C33G A40G G58A C66G | ≤ 0.5
U13C C34G C62U | ≤ 0.5
U7A C11A C30A | ≤ 0.5
A40U A45U G48A C55U C66U | ≤ 0.5
A15U C31G U53A C55U G68U | ≤ 0.5
C29U C31G G44C | ≤ 0.5
U2G A57C C62A A65C | ≤ 0.5
A40U C61A | 0.76
C5A C27U C46U | 0.739
C27A C33G A45C | 0.53
U7C C33U A65U | ≤ 0.5
C5U U28A | 0.864
C11A A15C A57G C61U | ≤ 0.5
A14C A65G | 0.776
U3C A15C A43G C46G C66G A69G | ≤ 0.5
U8A C29G A65G C66G | 0.57
C34A A40G C66U | ≤ 0.5
U7A G52C | 0.55

Variant | yeast fitness
G17A U26G G51A | ≤ 0.5
U19C C31A C66U | 0.555
A21U A36U A45U A65U A70U | 0.624
G6A C29U A43C C46U C49U G56C | ≤ 0.5
C29U C46U C66U | 0.63
A14C G58C G67A | ≤ 0.5
U13A U32A C62U G63A | ≤ 0.5
C11G U16G C55A | ≤ 0.5
C5G U19A A20U G51C | ≤ 0.5
C4U U13C C66U A70C | 0.618
A14U U26A A42G U59G C60U | ≤ 0.5
U2A A15U C34A G39C A40C G56C C61G C62G G68C | ≤ 0.5
U7A C22G | 0.669
U19C U64C | 0.893
U13C A65C | 0.873
G56A G63C | 0.818
C30U U35A A37G G38C U47A | ≤ 0.5
A21U G41C | 0.715
A37U G51A C55U | ≤ 0.5
U7A C29A G58A C61G G63A A70U | 0.526
C5U C34A G44C C62U | 0.723

Variant | yeast fitness
C27U U54C G67C | 0.54
C49G U53A | 0.627
A15U C46U | 0.978
C34U U35C A69U | ≤ 0.5
C4U G12C C27U | 0.535
G18C C29U G50C | ≤ 0.5
G25C C34G G39U U47G | ≤ 0.5
A15C U28A C34G A37G A43U | ≤ 0.5
G9A C27A C49U C60U C62A A65G | ≤ 0.5
U26G G58A | 0.881
A14C U28A A42U | ≤ 0.5
U2C G18C C30U A57C U64C | ≤ 0.5
C11G A37C G51A G67A | ≤ 0.5
U13C G18A A69C | 0.719
U54C C62U G68C | ≤ 0.5
U28A A57G | 0.688
G10C C34G U59A | ≤ 0.5
U8G C34U A40C | 0.591
C22G C31G G58C G67C | ≤ 0.5
G9C G67A | 0.58
C60G G63C | ≤ 0.5
